# Experiments:
# Assay type in all cases: functional
# Settings in all cases: read-out: ED50 (the source's name)
# Caenorhabditis elegans = assay: Antinematodal activity against Caenorhabditis elegans after 24 hrs by microscopy
# Method in brief: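 C. elegans were grown on NG agar carrying an E. coli strain, kept at room temperature and subcultured before the assay. Worms in physiological saline were diluted to 20-25 per 48 μL, with three wells per treatment. Each well received 2 μL of 50% DMSO or 50% DMSO containing compound. Plates were covered in a humid chamber, and dead worms were counted by microscopy after 24 h.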
# Panagrellus redivivus = assay: Antinematodal activity against Panagrellus redivivus after 24 hrs by microscopy
# Method in brief: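 P. redivivus were kept in aseptic liquid Basal Heme medium at room temperature and subcultured before testing. Worms were suspended in physiological saline and diluted to 20-25 per 48 μL aliquot, with triplicate wells per treatment. 2 μL of 50% DMSO, alone or with compound, was added. Plates were covered and humidified, and mortality was scored microscopically at 24 h.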
# [1] = system: Bursaphelenchus xylophilus; assay: Antinematodal activity against Bursaphelenchus xylophilus after 24 hrs by microscopy
# Method in brief: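 B. xylophilus were grown on PDB agar carrying Botrytis cinerea, kept at room temperature and subcultured before the assay. They were diluted in physiological saline to 20-25 worms per 48 μL and dispensed into three wells per treatment. 2 μL of 50% DMSO, with or without compound, was added. Plates were covered and held in a humid chamber. Dead worms were counted microscopically at 24 h.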
smiles,measurement,setting,value
CC[C@@]12SS[C@]3(C(=O)N1C)[C@@H](O)[C@]1([C@@]45c6ccccc6N[C@@H]4N4C(=O)[C@@]6(C)SS[C@]4(C(=O)N6C)[C@H]5O)c4ccccc4N[C@@H]1N3C2=O,EC50,Caenorhabditis elegans,50 µg/mL
same,EC50,Panagrellus redivivus,80 µg/mL
same,EC50,[1],> 400 µg/mL
CN1C(=O)[C@@]23C[C@]4([C@@]56c7ccccc7N[C@@H]5N5C(=O)[C@@]7(C)SS[C@]5(C(=O)N7C)[C@H]6O)c5ccccc5N[C@@H]4N2C(=O)[C@]1(C)SS3,EC50,Caenorhabditis elegans,10 µg/mL
same,EC50,Panagrellus redivivus,40 µg/mL
same,EC50,[1],> 400 µg/mL
CN1C(=O)[C@]23SSS[C@]1(C)C(=O)N2[C@H]1Nc2ccccc2[C@@]1([C@@]12c4ccccc4N[C@@H]1N1C(=O)[C@@]4(C)SS[C@]1(C(=O)N4C)[C@H]2O)[C@@H]3O [GLIOCLADINE A],EC50,Caenorhabditis elegans,25 µg/mL
same,EC50,Panagrellus redivivus,50 µg/mL
same,EC50,[1],> 400 µg/mL
CN1C(=O)C23SSSS[C@]1(C)C(=O)N2[C@H]1Nc2ccccc2[C@@]1([C@@]12c4ccccc4N[C@@H]1N1C(=O)[C@@]4(C)SS[C@]1(C(=O)N4C)[C@H]2O)[C@@H]3O [GLIOCLADINE B],EC50,Caenorhabditis elegans,30 µg/mL
same,EC50,Panagrellus redivivus,25 µg/mL
same,EC50,[1],> 400 µg/mL
CN1C(=O)[C@]23SS[C@]1(C)C(=O)N2[C@H]1Nc2ccccc2[C@@]1(c1c[nH]c2ccccc12)[C@@H]3O [GLIOCLADINE C],EC50,Caenorhabditis elegans,200 µg/mL
same,EC50,Panagrellus redivivus,250 µg/mL
same,EC50,[1],> 400 µg/mL
CN1C(=O)[C@]23SSS[C@]1(C)C(=O)N2[C@H]1Nc2ccccc2[C@@]1(c1c[nH]c2ccccc12)[C@@H]3O [GLIOCLADINE D],EC50,Caenorhabditis elegans,200 µg/mL
same,EC50,Panagrellus redivivus,250 µg/mL
same,EC50,[1],> 400 µg/mL
CN1C(=O)[C@]23SSSS[C@]1(C)C(=O)N2[C@H]1Nc2ccccc2[C@@]1(c1c[nH]c2ccccc12)[C@@H]3O [GLIOCLADINE E],EC50,Caenorhabditis elegans,200 µg/mL
same,EC50,Panagrellus redivivus,250 µg/mL
same,EC50,[1],> 400 µg/mL
CN1C(=O)[C@]23SS[C@@]1(C)C(=O)N2[C@H]1Nc2ccccc2[C@@]1([C@@]12c4ccccc4N[C@@H]1N1C(=O)[C@@]4(C)SS[C@]1(C(=O)N4C)[C@H]2O)[C@@H]3O [VERTICILLIN A],EC50,Caenorhabditis elegans,30 µg/mL
same,EC50,Panagrellus redivivus,80 µg/mL
same,EC50,[1],> 400 µg/mL
